Reference: ChEMBL document CHEMBL1139460 (J Med Chem, 2005)
Active and inactive are the calls of the source. No cut-off for these calls is given here.

What was measured:
[1] = target: T1, GABA-A receptor; alpha-1/beta-3/gamma-2 (Homo sapiens, UniProt P14867+P18507+P28472); assay: Displacement of [3H]Ro 15-1788 from human recombinant GABAA alpha-1-beta-3-gamma-2 receptor expressed in L(tk-) cells; type: cell-based
T1 sequence (P14867 whole entry): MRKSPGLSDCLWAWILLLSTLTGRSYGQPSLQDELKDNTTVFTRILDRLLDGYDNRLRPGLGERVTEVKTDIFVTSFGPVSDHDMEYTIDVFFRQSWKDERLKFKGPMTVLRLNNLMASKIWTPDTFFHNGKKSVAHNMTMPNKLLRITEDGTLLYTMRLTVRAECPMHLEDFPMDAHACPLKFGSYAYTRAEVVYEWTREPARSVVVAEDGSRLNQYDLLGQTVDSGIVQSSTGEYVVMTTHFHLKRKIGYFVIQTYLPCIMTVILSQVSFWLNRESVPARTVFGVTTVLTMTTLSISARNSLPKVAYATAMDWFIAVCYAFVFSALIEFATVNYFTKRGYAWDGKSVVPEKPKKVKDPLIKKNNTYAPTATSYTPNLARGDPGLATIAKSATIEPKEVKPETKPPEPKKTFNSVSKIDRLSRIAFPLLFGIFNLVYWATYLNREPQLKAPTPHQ
T1 sequence (P18507 whole entry): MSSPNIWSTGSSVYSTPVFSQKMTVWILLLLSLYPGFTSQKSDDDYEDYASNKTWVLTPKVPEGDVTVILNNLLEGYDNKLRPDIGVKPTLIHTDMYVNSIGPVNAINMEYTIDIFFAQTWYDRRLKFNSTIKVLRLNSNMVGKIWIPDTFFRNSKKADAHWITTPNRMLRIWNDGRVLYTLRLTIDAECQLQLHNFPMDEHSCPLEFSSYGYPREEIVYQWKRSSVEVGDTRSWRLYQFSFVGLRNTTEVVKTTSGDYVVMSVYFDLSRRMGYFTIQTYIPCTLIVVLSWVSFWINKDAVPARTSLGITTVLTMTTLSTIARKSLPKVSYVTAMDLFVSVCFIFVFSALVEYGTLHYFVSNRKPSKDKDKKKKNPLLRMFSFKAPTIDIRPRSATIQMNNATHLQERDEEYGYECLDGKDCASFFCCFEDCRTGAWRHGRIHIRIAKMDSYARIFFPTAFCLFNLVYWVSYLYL
T1 sequence (P28472 whole entry): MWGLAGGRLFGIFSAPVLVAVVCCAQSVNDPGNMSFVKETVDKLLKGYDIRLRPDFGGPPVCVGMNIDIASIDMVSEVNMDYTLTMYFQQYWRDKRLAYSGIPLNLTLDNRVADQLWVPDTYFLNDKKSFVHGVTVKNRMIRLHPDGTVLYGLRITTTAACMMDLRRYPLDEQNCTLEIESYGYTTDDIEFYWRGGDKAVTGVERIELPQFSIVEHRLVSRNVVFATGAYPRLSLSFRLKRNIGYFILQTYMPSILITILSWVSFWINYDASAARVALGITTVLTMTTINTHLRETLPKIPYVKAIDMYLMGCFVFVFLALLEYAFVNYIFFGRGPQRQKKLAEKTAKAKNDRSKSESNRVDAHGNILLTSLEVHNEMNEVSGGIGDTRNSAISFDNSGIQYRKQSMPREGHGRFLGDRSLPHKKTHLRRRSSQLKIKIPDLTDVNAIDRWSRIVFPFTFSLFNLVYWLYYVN

[2] = target: T2, GABA-A receptor; alpha-2/beta-3/gamma-2 (Homo sapiens, UniProt P18507+P28472+P47869); assay: Displacement of [3H]Ro 15-1788 from human recombinant GABAA alpha-2-beta-3-gamma-2 receptor expressed in L(tk-) cells; type: cell-based
T2 sequence (P18507 whole entry): T1 sequence (P18507 whole entry)
T2 sequence (P28472 whole entry): T1 sequence (P28472 whole entry)
T2 sequence (P47869 whole entry): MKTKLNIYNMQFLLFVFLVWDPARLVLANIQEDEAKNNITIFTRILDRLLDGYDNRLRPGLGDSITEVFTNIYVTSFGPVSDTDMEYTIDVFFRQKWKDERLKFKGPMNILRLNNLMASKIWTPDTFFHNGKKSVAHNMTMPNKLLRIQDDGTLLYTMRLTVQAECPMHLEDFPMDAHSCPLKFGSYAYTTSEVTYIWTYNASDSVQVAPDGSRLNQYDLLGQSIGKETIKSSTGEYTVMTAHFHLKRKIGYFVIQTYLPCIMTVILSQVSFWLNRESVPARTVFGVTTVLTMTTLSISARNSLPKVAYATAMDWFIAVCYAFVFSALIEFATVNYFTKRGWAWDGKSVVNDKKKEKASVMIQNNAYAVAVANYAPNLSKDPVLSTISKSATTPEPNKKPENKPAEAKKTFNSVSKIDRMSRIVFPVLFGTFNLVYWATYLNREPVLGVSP

[3] = target: T3, GABA-A receptor; alpha-3/beta-3/gamma-2 (Homo sapiens, UniProt P18507+P28472+P34903); assay: Displacement of [3H]Ro 15-1788 from human recombinant GABAA alpha-3-beta-3-gamma-2 receptor expressed in L(tk-) cells; type: cell-based
T3 sequence (P18507 whole entry): T1 sequence (P18507 whole entry)
T3 sequence (P28472 whole entry): T1 sequence (P28472 whole entry)
T3 sequence (P34903 whole entry): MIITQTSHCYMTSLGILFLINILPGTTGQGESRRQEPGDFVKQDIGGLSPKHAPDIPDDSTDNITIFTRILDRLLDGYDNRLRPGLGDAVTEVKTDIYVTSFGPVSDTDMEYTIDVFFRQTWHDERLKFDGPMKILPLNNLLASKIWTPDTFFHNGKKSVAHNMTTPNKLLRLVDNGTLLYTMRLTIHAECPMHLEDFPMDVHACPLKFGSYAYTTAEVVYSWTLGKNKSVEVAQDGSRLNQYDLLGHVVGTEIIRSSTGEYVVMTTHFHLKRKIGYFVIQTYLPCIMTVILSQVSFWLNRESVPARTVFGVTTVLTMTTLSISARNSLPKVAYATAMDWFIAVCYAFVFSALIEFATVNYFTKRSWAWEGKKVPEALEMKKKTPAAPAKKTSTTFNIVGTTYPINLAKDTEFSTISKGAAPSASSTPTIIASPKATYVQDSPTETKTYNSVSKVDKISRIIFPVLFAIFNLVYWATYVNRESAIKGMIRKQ

[4] = target: T4, GABA-A receptor; alpha-1/beta-3/gamma-2 (Homo sapiens) (UniProt P14867+P18507+P28472); assay: Efficacy at human recombinant GABAA alpha-1-beta-3-gamma-2 receptor expressed in Xenopus laevis oocytes by two electrode voltage clamp method relative to GABA; type: cell-based; settings: Oocyte
[5] = target: T5, GABA-A receptor; alpha-3/beta-3/gamma-2 (Homo sapiens) (UniProt P18507+P28472+P34903); assay: Efficacy at human recombinant GABAA alpha-3-beta-3-gamma-2 receptor expressed in Xenopus laevis oocytes by two electrode voltage clamp method relative to GABA; type: cell-based; settings: Oocyte
[6] = target: T6, GABA-A receptor; alpha-2/beta-3/gamma-2 (Homo sapiens) (UniProt P18507+P28472+P47869); assay: Efficacy at human recombinant GABAA alpha-2-beta-3-gamma-2 receptor expressed in Xenopus laevis oocytes by two electrode voltage clamp method relative to GABA; type: cell-based; settings: Oocyte
Summary of the method: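 Human α2β3γ2 GABA-A receptors were transiently expressed in Xenopus oocytes and recorded by two-electrode voltage clamp. […] Efficacy is the percent modulation of the submaximal GABA EC20 ion current.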

[7] = target: T4, GABA-A receptor; alpha-1/beta-3/gamma-2 (Homo sapiens); assay: Efficacy at human recombinant GABAA alpha-1-beta-3-gamma-2 receptor expressed in L(tk-) cells by two electrode voltage clamp method relative to GABA; type: cell-based
Summary of the method: (§1)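 Receptors stably expressed in L(tk-) fibroblasts; percent modulation of the submaximal (EC20) GABA response, multiple drug concentrations assessed.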

[8] = target: T6, GABA-A receptor; alpha-2/beta-3/gamma-2 (Homo sapiens); assay: Efficacy at human recombinant GABAA alpha-2-beta-3-gamma-2 receptor expressed in L(tk-) cells by two electrode voltage clamp method relative to GABA; type: cell-based; summary of the method: as §1
[9] = target: T5, GABA-A receptor; alpha-3/beta-3/gamma-2 (Homo sapiens); assay: Efficacy at human recombinant GABAA alpha-3-beta-3-gamma-2 receptor expressed in L(tk-) cells by two electrode voltage clamp method relative to GABA; type: cell-based; summary of the method: as §1
[10] = Half life in rat; type: ADME, organism-based; settings: in vivo
[11] = system: Rattus norvegicus; assay: Receptor occupancy at GABAA receptor in rat at 30 mg/kg, po; type: functional
[12] = system: Rattus norvegicus; assay: Anxiolytic effect in rat at 1 mg/kg, po by anxiolytic assay; type: functional, organism-based; design: dose 1 mg/kg
[13] = system: Rattus norvegicus; assay: Anxiolytic effect in rat at 3 mg/kg, po by anxiety assay; type: functional, organism-based; design: dose 3 mg/kg
[14] = system: Rattus norvegicus; assay: Receptor occupancy at GABAA receptor in rat at 1 mg/kg, po; type: functional
[15] = system: Rattus norvegicus; assay: Receptor occupancy at GABAA receptor in rat at 3 mg/kg, po; type: functional
[16] = Bioavailability in rat; type: ADME, organism-based; settings: in vivo
[17] = system: Rattus norvegicus; assay: Sedative effect in orally dosed rat at by chain-pulling assay; type: functional, organism-based
[18] = Half life in dog; type: ADME, organism-based, Canis lupus familiaris; settings: in vivo
[19] = Bioavailability in dog; type: ADME, organism-based, Canis lupus familiaris; settings: in vivo
[20] = system: Mus musculus; assay: Receptor occupancy in vivo by displacement of [3H]Ro 15-1788 binding from GABAA receptor in orally dosed Swiss Webster mouse; type: functional; settings: po, read-out: ID50 (the source's name)

Structure (SMILES) | Ki [1] | Ki [2] | Ki [3] | Efficacy [4] | Efficacy [5] | Efficacy [6] | Efficacy [7] | Efficacy [9] | further results
Cn1ncnc1COc1nn2c(-c3ccccc3)nnc2cc1C1CCCCC1 | 6.2 nM | 14 nM | 4.8 nM | 65% | 109% | – | – | – | –
CN1C(=O)CN=C(c2ccccc2)c2cc(Cl)ccc21 | – | – | – | – | – | 115% | – | – | –
Cn1ncnc1COc1nn2c(-c3ccccc3)nnc2cc1C1CCC1 | 0.23 nM | 0.25 nM | 0.17 nM | – | – | – | 27% | 72% | Efficacy [8]: 41%
Cn1ncnc1COc1nn2c(-c3ccccc3)nnc2cc1C1CCCC1 | 0.38 nM | 0.73 nM | 0.34 nM | – | – | – | 47% | 63% | –
c1ccc(-c2nnc3c4c(c(OCc5ccccn5)nn23)C2CCC4CC2)cc1 | – | – | 12 nM | 51% | 38% | 23% | – | – | –
Cc1ccc(-c2nc3ccc(C)cn3c2CC(=O)N(C)C)cc1 | – | – | – | 160% | – | 123% | – | – | –
Cn1ncnc1COc1nn2c(-c3ccccc3)nnc2cc1C(C)(C)C | 0.36 nM | – | 0.14 nM | – | – | – | 0% | 34% | –
c1ccc(-c2cc3nnc(-c4ccccc4)n3nc2OCc2ccccn2)cc1 | 1.1 nM | 2.9 nM | 1.8 nM | 80% | 77% | – | – | – | –
CCn1ncnc1COc1nn2c(-c3ccccc3F)nnc2cc1C(C)(C)C [MK-0777] | 0.27 nM | 0.31 nM | 0.2 nM | – | – | – | – | – | half-life [10]: 1.4 h; Activity [11]: 99%; Activity [12]: Active; Activity [13]: Active; Activity [14]: 70%; Activity [15]: 88%; bioavailability [16]: 35%; Activity [17]: inactive; half-life [18]: 1.5 h; bioavailability [19]: 53%; ED50 [20]: 0.42 mg/kg
Cn1ncnc1COc1nn2c(-c3ccccc3)nnc2cc1-c1ccccc1 | 0.78 nM | 2.6 nM | 1.2 nM | 94% | 115% | – | – | – | –
